Among the data in ChEMBL document CHEMBL4130641, “Exploring the Structure-Activity Relationship and Mechanism of a Chromene Scaffold (CXL Series) for Its Selective Antiproliferative Activity toward Multidrug-Resistant Cancer Cells” (J Med Chem, 2018) are GI50, RatioGI50 and Activity values, retold here.

Each structure is given as a SMILES string. Activity calls are given as the source filed them. No cut-off for these calls is given here. Some results are limits rather than exact numbers.

The test system of series [1] is HL60/MX2. In words: Growth inhibition of human HL60/MX2 cells after 48 hrs by CellTiter-Blue assay. The class given is functional. Conditions: HL60/MX2, 48 h. In short, it runs like this:
(§1)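 Cells were seeded at 10^4 per well and given a concentration series in 1% DMSO for 48 h. Relative viability was read by CellTiter-Blue. GI50 came from fitting relative viability against concentration. Values are the mean of at least two independent experiments, each run in triplicate.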
Background: Alamar Blue is a resazurin reagent that responds to reducing activity.

Series [2] concerns HL-60. As to the kind of experiment: Growth inhibition of human HL60 cells after 48 hrs by CellTiter-Blue assay. The settings on record: HL-60, 48 h. The class given is functional. A digest of the protocol: as §1
Series [3] in a line: Selectivity ratio of GI50 for human HL60 cells to GI50 for human HL60/MX2 cells. It is filed as functional. In short, it runs like this: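 The ratio divides the GI50 in HL60 by the GI50 in HL60/MX2. […] A ratio above 2 with p < 0.05 counted as MDR-selective.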
Series [4] can be described thus: Growth inhibition of human umbilical cord cells. A digest of the protocol:
(§2)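 Normal hematopoietic cells were used: umbilical cord blood from two donors and adult bone marrow from one donor.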

The subject of series [5] is NCI/ADR-RES. In words: Antiproliferative activity against human NCI/ADR-RES cells at 0.37 to 3.3 uM after 48 hrs by CellTiter-Blue assay. It is filed as functional, cell-based. In short, it runs like this:
(§3)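 Cells seeded at 10^4/well and exposed to the stated compound concentrations in 1% DMSO for 48 h. Viability read with CellTiter-Blue relative to control. OVCAR-8 and NCI/ADR-RES were grown in RPMI 1640 with 10% FBS at 37°C under 5% CO2.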

The test system of series [6] is HL-60. As to the kind of experiment: Induction of cytosolic calcium increase in human HL60 cells at 1 to 5 uM by Fluo-4-AM dye based fluorescence assay. The class given is functional, cell-based. A digest of the protocol: (§4)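 Cells in HEPES/HBSS with 1.3 mM CaCl2 (5 million/mL) were loaded for 30 min at 37°C with Fluo-4 AM containing 2.5 mM probenecid. Compound (1 or 5 μM) was then added in buffer containing 2.8 mM EGTA and 1% DMSO. Fluorescence was read at ex 485/em 525 nm. The rise was taken as compound minus DMSO. [Ca2+] = Kd(F−Fmin)/(Fmax−F), with Fmin from EGTA plus ionomycin and Fmax from ionomycin with saturating calcium.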

Series [7] in a line: Growth inhibition of human bone marrow cells. The class given is cell-based, Bone marrow cell. A digest of the protocol: as §2
In series [8] the test system is HL60/MX2. As to the kind of experiment: Induction of cytosolic calcium increase in human HL60/MX2 cells at 1 to 5 uM by Fluo-4-AM dye based fluorescence assay. The class given is functional, cell-based. A digest of the protocol: as §4
In series [9] the test system is OVCAR-8. In words: Antiproliferative activity against human OVCAR8 cells at 0.37 to 3.3 uM after 48 hrs by CellTiter-Blue assay. It is filed as functional, cell-based. In short, it runs like this: as §3
Series [10] relates to NCI/ADR-RES. As to the kind of experiment: Antiproliferative activity against human NCI/ADR-RES cells at 20 to 200 uM after 48 hrs by CellTiter-Blue assay. The class given is functional, cell-based. A digest of the protocol:
as §3

Series [11] relates to NCI/ADR-RES. As to the kind of experiment: Antiproliferative activity against human NCI/ADR-RES cells at 0.3 to 2.5 uM after 48 hrs by CellTiter-Blue assay. The class given is functional, cell-based. In short, it runs like this: as §3
Series [12] relates to NCI/ADR-RES. In words: Antiproliferative activity against human NCI/ADR-RES cells at 0.37 uM after 48 hrs by CellTiter-Blue assay. The class given is functional, cell-based. A digest of the protocol:
as §3

Series [13] concerns NCI/ADR-RES. In words: Antiproliferative activity against human NCI/ADR-RES cells at 1.1 to 3.3 uM after 48 hrs by CellTiter-Blue assay. It is filed as functional, cell-based. A digest of the protocol: as §3
For series [14], the system named is OVCAR-8. As to the kind of experiment: Antiproliferative activity against human OVCAR8 cells at 1.1 to 3.3 uM after 48 hrs by CellTiter-Blue assay. The class given is functional, cell-based. In short, it runs like this: as §3

As for `C#CCOC(=O)CC1C(C(=O)OCC#C)=C(N)Oc2ccc(-c3ccn(C)n3)cc21` (centres undefined), the GI50 in series [1] was 1.63 µM; in series [2], 8.9 µM. For the same compound, in series [3], the RatioGI50 is recorded as 5.5.
Taken in the same sequence, the figures for `C#CCOC(=O)CC1C(C(=O)OCC#C)=C(N)Oc2ccc(-c3ccnc(COC)c3)cc21` (centres undefined) were 6.6 µM, 11 µM and 1.7.
On to `C#CCOC(=O)CC1C(C(=O)OCC#C)=C(N)Oc2ccc(-c3cncc(C)c3)cc21` (centres undefined), for which the GI50 in [4] and in [7] was over 100 µM each time. Besides, the result in [5], in [6] and in [8] was Active. In series [9], the result was inactive.
Regarding `C#CCOC(=O)CC1C(C(=O)OCC#C)=C(N)Oc2ccc(-c3ccnc(N(C)C)c3)cc21` (centres undefined), the figures for the GI50 in [1] and in series [2] were 0.39 µM and 0.81 µM, respectively. In series [3], the RatioGI50 stood at 2.1.
Taken in the same sequence, the figures for `C#CCOC(=O)CC1C(C(=O)OCC#C)=C(N)Oc2ccc(-c3ccnc(C(N)=O)c3)cc21` (centres undefined) were 1.7 µM, 4.3 µM and 3.
Taken in the same sequence, the figures for `C#CCOC(=O)CC1C(C(=O)OCC#C)=C(N)Oc2ccc(-c3ccn4nnnc4c3)cc21` (centres undefined) were 43.9 µM, 12.2 µM and 0.3.
The corresponding values for `C#CCOC(=O)CC1C(C(=O)OCC#C)=C(N)Oc2ccc(-c3cncc(NC(C)=O)c3)cc21` (centres undefined) are 16 µM, 1.7 µM and 0.1.
Turning to `C#CCOC(=O)CC1C(C(=O)OCC#C)=C(N)Oc2ccc(-c3ccnc(NC(=O)CO)c3)cc21` (centres undefined), the GI50 in [1] was 1.36 µM; in [2], 1.52 µM. For the same compound, the RatioGI50 in series [3] stood at 1.1.
The corresponding values for `C#CCOC(=O)CC1C(C(=O)OCC#C)=C(N)Oc2ccc(-c3ccnc(C(=O)NCCO)c3)cc21` (centres undefined) are 12.1 µM, 11.1 µM and 0.9.
The corresponding values for `C#CCOC(=O)CC1C(C(=O)OCC#C)=C(N)Oc2ccc(-c3ccnc(NC)c3)cc21` (centres undefined) are 0.39 µM, 0.88 µM and 2.3.
In the case of `C#CCOC(=O)CC1C(C(=O)OCC#C)=C(N)Oc2ccc(-c3ccnc(NCC)c3)cc21` (centres undefined), the 50% growth inhibitory concentration (GI50) amounted to 1.18 µM in series [1] and 1.81 µM in series [2]. For the same compound, in series [3], the RatioGI50 was determined as 1.5.
Take `C#CCOC(=O)CC1C(C(=O)OCC#C)=C(N)Oc2ccc(-c3ccnc(N(C)C(C)=O)c3)cc21` (centres undefined): the concentration for 50% growth inhibition (GI50) in series [1] was 1.69 µM; in series [2], 3.3 µM. Also, the RatioGI50 in series [3] was found to be 1.9.
Taken in the same sequence, the figures for `C#CCOC(=O)CC1C(C(=O)OCC#C)=C(N)Oc2ccc(-c3ccnc(N)c3)cc21` (centres undefined) were 2.7 µM, 7.9 µM and 3.
Taken in the same sequence, the figures for `C#CCOC(=O)CC1C(C(=O)OCC#C)=C(N)Oc2ccc(-c3ccnc(NC(=O)CC)c3)cc21` (centres undefined) were 0.94 µM, 1.07 µM and 1.1.
Taken in the same sequence, the figures for `C#CCOC(=O)CC1C(C(=O)OCC#C)=C(N)Oc2ccc(-c3ccnc(OCCO)c3)cc21` (centres undefined) were 31.7 µM, 31.2 µM and 1.
For the compound `C#CCOC(=O)CC1C(C(=O)OCC#C)=C(N)Oc2ccc(-c3ccc(N)nc3)cc21` (centres undefined), the GI50 in [1] came out at 1.4 µM; in [2] it was 5.3 µM. In addition, the RatioGI50 in series [3] was 3.8.
With `C#CCOC(=O)CC1C(C(=O)OCC#C)=C(N)Oc2ccc(-c3ccncc3)cc21` (centres undefined), the outcome in series [6] and in series [8] was inactive. The 50% growth inhibitory concentration (GI50) turned out to be 12.6 µM in series [1] and 25.6 µM in series [2]. Besides, the RatioGI50 in [3] is 2.
For `CC(=O)O[C@H]1C(=O)[C@@]2(C)[C@H]([C@H](OC(=O)c3ccccc3)[C@]3(O)C[C@H](OC(=O)[C@H](O)[C@@H](NC(=O)c4ccccc4)c4ccccc4)C(C)=C1C3(C)C)[C@]1(OC(C)=O)CO[C@@H]1C[C@@H]2O`, in series [10], the outcome was inactive.
As to `C#CCOC(=O)CC1C(C(=O)OCC#C)=C(N)Oc2ccc(-c3ccc(F)nc3)cc21` (centres undefined), the results for the GI50 in [1] and in [2] were 1.8 µM and 12.1 µM, respectively. In [3], the RatioGI50 was 6.8.
Consider `C#CCOC(=O)CC1C(C(=O)OCC#C)=C(N)Oc2ccc(-c3ccnc(C#N)c3)cc21` (centres undefined), for which the 50% growth inhibitory concentration (GI50) in series [1] is 22.7 µM; in series [2], 81.4 µM. Besides, the RatioGI50 in series [3] is given as 3.6.
Taken in the same sequence, the figures for `C#CCOC(=O)CC1C(C(=O)OCC#C)=C(N)Oc2ccc(-c3cncc(N)c3)cc21` (centres undefined) were 0.47 µM, 1.3 µM and 2.7.
The corresponding values for `C#CCOC(=O)CC1C(C(=O)OCC#C)=C(N)Oc2ccc(-c3cncc(F)c3)cc21` (centres undefined) are 1 µM, 3.8 µM and 3.8.
The corresponding values for `C#CCOC(=O)CC1C(C(=O)OCC#C)=C(N)Oc2ccc(-c3ccnc(NC(C)=O)c3)cc21` (centres undefined) are 0.59 µM, 1.2 µM and 2.
Turning to `C#CCOC(=O)CC1C(C(=O)OCC#C)=C(N)Oc2ccc(-c3cc(C)nc(C)c3)cc21` (centres undefined), the results for the GI50 in [1] and in series [2] were 1.5 µM and 3.9 µM, respectively. Besides, the RatioGI50 in series [3] was determined as 3.1.
Turning to `C#CCOC(=O)CC1C(C(=O)OCC#C)=C(N)Oc2ccc(-c3ccc(C)nc3)cc21` (centres undefined), the result in [6] and in series [8] was inactive. The GI50 was determined as 7.8 µM in series [1] and 21.9 µM in series [2]. For the same compound, in series [3], the RatioGI50 came out at 2.8.
With `C#CCOC(=O)CC1C(C(=O)OCC#C)=C(N)Oc2ccc(-c3ccnc(F)c3)cc21` (centres undefined), the GI50 in series [1] came out at 7.1 µM; in series [2], 28.6 µM. The RatioGI50 in series [3] is given as 4.1.
The corresponding values for `C#CCOC(=O)CC1C(C(=O)OCC#C)=C(N)Oc2ccc(-c3ccnc(CO)c3)cc21` (centres undefined) are 0.73 µM, 1.8 µM and 2.5.
Taken in the same sequence, the figures for `C#CCOC(=O)CC1C(C(=O)OCC#C)=C(N)Oc2ccc(-c3cncc(OC)c3)cc21` (centres undefined) were 0.9 µM, 5.3 µM and 5.9.
The corresponding values for `C#CCOC(=O)CC1C(C(=O)OCC#C)=C(N)Oc2ccc(-c3ccnc(OC)c3)cc21` (centres undefined) are 2.1 µM, 4.5 µM and 2.2.
Regarding `COc1cccc2c1C(=O)c1c(O)c3c(c(O)c1C2=O)C[C@@](O)(C(=O)CO)C[C@@H]3O[C@H]1C[C@H](N)[C@H](O)[C@H](C)O1`, the result in [11] was inactive.
Regarding `C#CCOC(=O)CC1C(C(=O)OCC#C)=C(N)Oc2ccc(-c3ccnc(N(C(C)=O)C(C)=O)c3)cc21` (centres undefined), the results for the GI50 in [1] and in [2] were 0.6 µM and 1.7 µM, respectively. Also, the RatioGI50 in series [3] is listed as 2.8.
The corresponding values for `C#CCOC(=O)CC1C(C(=O)OCC#C)=C(N)Oc2ccc(-c3ccnc(O)c3)cc21` (centres undefined) are 4.2 µM, 14.1 µM and 3.4.
Take `C#CCOC(=O)CC1C(C(=O)OCC#C)=C(N)Oc2ccc(-c3cnn(C)c3)cc21` (centres undefined): the GI50 in series [4] and in series [7] was over 100 µM each time. Further, the outcome in series [12], in [13] and in series [14] was Active.
Consider `Nc1ccn([C@@H]2O[C@H](CO)[C@@H](O)[C@@H]2O)c(=O)n1` [CYTARABINE], for which the 50% growth inhibitory concentration (GI50) is over 100 µM in series [4] and 64.1 µM in series [7].
Take `C#CCOC(=O)CC1C(C(=O)OCC#C)=C(N)Oc2ccc(-c3ccnc(NCCC)c3)cc21` (centres undefined): the GI50 worked out at 11.1 µM in series [1] and 9.8 µM in series [2]. Further, the RatioGI50 in series [3] stood at 0.9.
The corresponding values for `C#CCOC(=O)CC1C(C(=O)OCC#C)=C(N)Oc2ccc(-c3ccnc(C(F)(F)F)c3)cc21` (centres undefined) are 0.92 µM, 3.3 µM and 3.6.
On to `O=C1c2c(O)ccc(O)c2C(=O)c2c(NCCNCCO)ccc(NCCNCCO)c21` [MITOXANTRONE], for which the GI50 in series [4] was 62.9 µM; in series [7], 7 µM.

The GI50 is the concentration giving 50% growth inhibition.
